According to ChEMBL document CHEMBL4732237, “Discovery of 4-alkoxy-2-aryl-6,7-dimethoxyquinolines as a new class of topoisomerase I inhibitors endowed with potent in vitro anticancer activity” (2021):

What follows are molecules tested on UACC-62 (assay: Growth inhibition of human UACC-62 cells incubated for 48 hrs by sulforhodamine B assay).
Type: functional
Outline: (§1)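 NCI five-dose assay, with drug stocks in DMSO diluted in medium to five concentrations (10-fold or ½-log series). Cells in RPMI 1640/5% FBS were pre-incubated 24 h, and time-zero plates were TCA-fixed at drug addition. After 48 h at 37 °C, cells were TCA-fixed, SRB-stained and read at 515 nm. GI50 is from [(Ti-Tz)/(C-Tz)]×100 = 50, TGI from Ti = Tz, and LC50 from [(Ti-Tz)/Tz]×100 = -50.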
`COc1cc2nc(-c3ccc(C(F)(F)F)cc3)cc(OCCCN3CCCC3)c2cc1OC` gave a GI50 of 1380 nM.

The molecules below were run on SF-295 (assay: Growth inhibition of human SF-295 cells incubated for 48 hrs by sulforhodamine B assay).
Type: functional
Outline: (§2)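 NCI five-dose screen (0.01–100 µM; five concentrations plus control). Cells grown in RPMI 1640/5% FBS/2 mM L-glutamine and preincubated 24 h, with time-zero plates TCA-fixed. Drug exposure 48 h at 37 °C, followed by SRB protein staining and reading at 515 nm. GI50 is the concentration at [(Ti-Tz)/(C-Tz)]×100 = 50.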
Work on `COc1cc2nc(-c3ccc(C(F)(F)F)cc3)cc(OCCCN3CCCC3)c2cc1OC` yielded a GI50 of 328 nM.

Each molecule was assayed on SK-MEL-28 (assay: Growth inhibition of human SK-MEL-28 cells incubated for 48 hrs by sulforhodamine B assay).
Type: functional
Outline: as §2
`COc1cc2nc(-c3ccc(C(F)(F)F)cc3)cc(OCCCN3CCCC3)c2cc1OC` was tested, and the GI50 was 1200 nM.

What follows are molecules tested on UO-31 (assay: Growth inhibition of human UO-31 cells incubated for 48 hrs by sulforhodamine B assay).
Type: functional
Outline: as §1
Work on `COc1cc2nc(-c3ccc(C(F)(F)F)cc3)cc(OCCCN3CCCC3)c2cc1OC` yielded a GI50 of 2020 nM.

Each molecule was assayed on OVCAR-3 (assay: Growth inhibition of human OVCAR-3 cells incubated for 48 hrs by sulforhodamine B assay).
Type: functional
Outline: as §2
`COc1cc2nc(-c3ccc(C(F)(F)F)cc3)cc(OCCCN3CCCC3)c2cc1OC` gave a GI50 of 2150 nM.

These molecules were tested on DU-145 (assay: Growth inhibition of human DU-145 cells incubated for 48 hrs by sulforhodamine B assay).
Type: functional
Outline: (§3)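 NCI five-dose screen covering 0.01–100 µM, prepared as 10-fold or ½-log dilutions from DMSO stock. Cells in RPMI 1640 with 5% FBS were exposed for 48 h at 37 °C after 24 h preincubation. Adherent cells were fixed with TCA (final 10%) and suspension cells were settled before fixing. Stain was SRB, read at 515 nm. GI50 = 50% reduction in net protein increase versus control, with Tz taken at drug addition.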
For `COc1cc2nc(-c3ccc(C(F)(F)F)cc3)cc(OCCCN3CCCC3)c2cc1OC`, the GI50 was 1370 nM.

What follows are molecules tested on HOP-92 (assay: Growth inhibition of human HOP-92 cells incubated for 48 hrs by sulforhodamine B assay).
Type: functional
Outline: as §3
For `COc1cc2nc(-c3ccc(C(F)(F)F)cc3)cc(OCCCN3CCCC3)c2cc1OC`, the GI50 was 460 nM.

What follows are molecules tested on TK-10 (assay: Growth inhibition of human TK-10 cells incubated for 48 hrs by sulforhodamine B assay).
Type: functional
Outline: as §1
`COc1cc2nc(-c3ccc(C(F)(F)F)cc3)cc(OCCCN3CCCC3)c2cc1OC` gave a GI50 of 3240 nM.

What follows are molecules tested on OVCAR-5 (assay: Growth inhibition of human OVCAR-5 cells incubated for 48 hrs by sulforhodamine B assay).
Type: functional
Outline: as §2
`COc1cc2nc(-c3ccc(C(F)(F)F)cc3)cc(OCCCN3CCCC3)c2cc1OC` showed a GI50 of 803 nM.

These molecules were tested on HCT-116 (assay: Growth inhibition of human HCT-116 cells incubated for 48 hrs by sulforhodamine B assay).
Type: functional
Outline: as §3
For `COc1cc2nc(-c3ccc(C(F)(F)F)cc3)cc(OCCCN3CCCC3)c2cc1OC`, the GI50 was 456 nM.

These molecules were tested on A549 (assay: Growth inhibition of human A549 cells incubated for 48 hrs by sulforhodamine B assay).
Type: functional
Outline: as §3
For `COc1cc2nc(-c3ccc(C(F)(F)F)cc3)cc(OCCCN3CCCC3)c2cc1OC`, the GI50 was 653 nM.

What follows are molecules tested on T47D (assay: Growth inhibition of human T47D cells incubated for 48 hrs by sulforhodamine B assay).
Type: functional
Outline: as §1
With `COc1cc2nc(-c3ccc(C(F)(F)F)cc3)cc(OCCCN3CCCC3)c2cc1OC` the GI50 was 472 nM.

What follows are molecules tested on UACC-257 (assay: Growth inhibition of human UACC-257 cells incubated for 48 hrs by sulforhodamine B assay).
Type: functional
Outline: as §1
Molecule `COc1cc2nc(-c3ccc(C(F)(F)F)cc3)cc(OCCCN3CCCC3)c2cc1OC` has a GI50 of 1410 nM.

Each molecule was assayed on OVCAR-8 (assay: Growth inhibition of human OVCAR-8 cells incubated for 48 hrs by sulforhodamine B assay).
Type: functional
Outline: as §2
`COc1cc2nc(-c3ccc(C(F)(F)F)cc3)cc(OCCCN3CCCC3)c2cc1OC` was tested, and the GI50 was 806 nM.

The molecules below were run on Malme-3M (assay: Growth inhibition of human Malme-3M cells incubated for 48 hrs by sulforhodamine B assay).
Type: functional
Outline: as §2
`COc1cc2nc(-c3ccc(C(F)(F)F)cc3)cc(OCCCN3CCCC3)c2cc1OC` gave a GI50 of 1010 nM.

The molecules below were run on CAKI-1 (assay: Growth inhibition of human CAKI-1 cells incubated for 48 hrs by sulforhodamine B assay).
Type: functional
Outline: as §3
`COc1cc2nc(-c3ccc(C(F)(F)F)cc3)cc(OCCCN3CCCC3)c2cc1OC` was tested, and the GI50 was 188 nM.

These molecules were tested on NCI-H322M (assay: Growth inhibition of human NCI-H322M cells incubated for 48 hrs by sulforhodamine B assay).
Type: functional
Outline: as §2
`COc1cc2nc(-c3ccc(C(F)(F)F)cc3)cc(OCCCN3CCCC3)c2cc1OC` was tested, and the GI50 was 6770 nM.

What follows are molecules tested on SK-MEL-5 (assay: Growth inhibition of human SK-MEL-5 cells incubated for 48 hrs by sulforhodamine B assay).
Type: functional
Outline: as §2
`COc1cc2nc(-c3ccc(C(F)(F)F)cc3)cc(OCCCN3CCCC3)c2cc1OC` was tested, and the GI50 was 247 nM and the TGI was 645 nM.

The molecules below were run on MDA-MB-231 (assay: Growth inhibition of human MDA-MB-231 cells incubated for 48 hrs by sulforhodamine B assay).
Type: functional
Outline: as §3
With `COc1cc2nc(-c3ccc(C(F)(F)F)cc3)cc(OCCCN3CCCC3)c2cc1OC` the GI50 was 565 nM.

Each molecule was assayed on NCI-H460 (assay: Growth inhibition of human NCI-H460 cells incubated for 48 hrs by sulforhodamine B assay).
Type: functional
Outline: as §2
`COc1cc2nc(-c3ccc(C(F)(F)F)cc3)cc(OCCCN3CCCC3)c2cc1OC` was tested, and the GI50 was 528 nM.

Each molecule was assayed on HCC 2998 (assay: Growth inhibition of human HCC 2998 cells incubated for 48 hrs by sulforhodamine B assay).
Type: functional
Outline: as §3
`COc1cc2nc(-c3ccc(C(F)(F)F)cc3)cc(OCCCN3CCCC3)c2cc1OC` was tested, and the GI50 was 1450 nM.
